Test results as given in ChEMBL document CHEMBL1155909, “Discovery and stereoselective synthesis of the novel isochroman neurokinin-1 receptor antagonist 'CJ-17,493'” (Bioorg Med Chem, 2008).

Columns and labels:
CYP2D6 = CYP2D6 (Homo sapiens, UniProt P10635); test: (§1) Inhibition of human CYP2D6 at 5 uM; type: ADME
Cytochrome P450 2D6 [1] = molecular target: T1, Cytochrome P450 2D6 (Homo sapiens, UniProt P10635); test: Binding affinity to human CYP2D6 using bufuralol as substrate; type: ADME
Substance-P receptor = Substance-P receptor (Homo sapiens, UniProt P25103); test: Displacement of [3H]SP from NK1 receptor in human IM9 cells
Substance-P receptor, sequence (P25103 whole entry): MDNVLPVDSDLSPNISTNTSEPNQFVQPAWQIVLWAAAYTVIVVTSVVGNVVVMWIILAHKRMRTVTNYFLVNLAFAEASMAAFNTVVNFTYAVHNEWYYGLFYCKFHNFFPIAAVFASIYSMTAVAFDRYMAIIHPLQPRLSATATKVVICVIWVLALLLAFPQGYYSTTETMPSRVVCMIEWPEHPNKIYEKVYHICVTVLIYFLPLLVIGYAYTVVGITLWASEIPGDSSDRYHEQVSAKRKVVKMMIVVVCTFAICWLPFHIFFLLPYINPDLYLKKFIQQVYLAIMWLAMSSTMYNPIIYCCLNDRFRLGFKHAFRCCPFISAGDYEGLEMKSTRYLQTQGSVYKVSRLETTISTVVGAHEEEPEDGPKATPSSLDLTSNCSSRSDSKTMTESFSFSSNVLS

Gerbillinae [2] = test: Inhibition of [Sar9, Met(O2)11]SP-induced foot tapping in sc dosed gerbil
Liver microsomes = test: Metabolic stability in human liver microsome assessed as ratio of half life between CYP2D6-deficient microsome and CYP2D6-deficient microsome with addition of exogenous CYP2D6; type: ADME
Summary of the method: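 Half-lives were measured in CYP2D6-deficient human liver microsomes with and without added exogenous CYP2D6. The value is the ratio of the half-life without CYP2D6 to the half-life with it.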

Mustela putorius furo [3] = test: Antiemetic activity against cisplatin-induced emesis in sc dosed ferrets; type: functional, organism-based
Summary of the method: (§2)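 Ferrets were given the test compound sc 30 min before cisplatin (10 mg/kg, ip). Retching and vomiting/gagging episodes were counted against vehicle control. Groups were n = 4–5, data are mean ± SEM, and Student's t-test was used. Results are given as ED90 (mg/kg, sc) or as % inhibition at the stated dose.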

Gerbillinae [4] = test: Inhibition of [Sar9, Met(O2)11]SP-induced foot tapping in gerbil at 0.1 mg/kg, sc relative to CP-122721; conditions: for % inhibition at 0.1 mg/kg / inhibition in vivo at 0.1 mg/kg: Gerbillinae, sc
Gerbillinae [5] = test: Inhibition of [Sar9, Met(O2)11]SP-induced foot tapping in gerbil at 1 mg/kg, sc relative to CP-122721
Cytochrome P450 2D6 [6] = molecular target: T1, Cytochrome P450 2D6; test: as §1; type: ADME; conditions: 5 µM
Mustela putorius furo [7] = test: Antiemetic activity against cisplatin-induced emesis in ferrets at 0.3 mg/kg, sc; type: functional; conditions: route subcutaneous; summary of the method: as §2
[8] = Volume of distribution at steady state in rat at 0.3 mg/kg, iv; type: ADME, organism-based; parameters: dose 0.3 mg/kg, route intravenous; conditions: in vivo, read-out: Vdss
Summary of the method: (§3)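 Rats received 0.3 mg/kg iv. Plasma clearance, steady-state volume of distribution and half-life were derived from plasma levels.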

[9] = Half life in rat at 0.3 mg/kg, iv; type: ADME, organism-based; parameters: dose 0.3 mg/kg, route intravenous; conditions: in vivo; summary of the method: as §3
[10] = molecular target: Sodium channel protein type 2 subunit alpha (Rattus norvegicus, UniProt P04775); test: Displacement of [3H]batrachotoxinin from rat sodium channel type 2A subunit expressed in CHO-CNa2A cells […]; type: cell-based
Sodium channel protein type 2 subunit alpha, sequence (P04775 whole entry): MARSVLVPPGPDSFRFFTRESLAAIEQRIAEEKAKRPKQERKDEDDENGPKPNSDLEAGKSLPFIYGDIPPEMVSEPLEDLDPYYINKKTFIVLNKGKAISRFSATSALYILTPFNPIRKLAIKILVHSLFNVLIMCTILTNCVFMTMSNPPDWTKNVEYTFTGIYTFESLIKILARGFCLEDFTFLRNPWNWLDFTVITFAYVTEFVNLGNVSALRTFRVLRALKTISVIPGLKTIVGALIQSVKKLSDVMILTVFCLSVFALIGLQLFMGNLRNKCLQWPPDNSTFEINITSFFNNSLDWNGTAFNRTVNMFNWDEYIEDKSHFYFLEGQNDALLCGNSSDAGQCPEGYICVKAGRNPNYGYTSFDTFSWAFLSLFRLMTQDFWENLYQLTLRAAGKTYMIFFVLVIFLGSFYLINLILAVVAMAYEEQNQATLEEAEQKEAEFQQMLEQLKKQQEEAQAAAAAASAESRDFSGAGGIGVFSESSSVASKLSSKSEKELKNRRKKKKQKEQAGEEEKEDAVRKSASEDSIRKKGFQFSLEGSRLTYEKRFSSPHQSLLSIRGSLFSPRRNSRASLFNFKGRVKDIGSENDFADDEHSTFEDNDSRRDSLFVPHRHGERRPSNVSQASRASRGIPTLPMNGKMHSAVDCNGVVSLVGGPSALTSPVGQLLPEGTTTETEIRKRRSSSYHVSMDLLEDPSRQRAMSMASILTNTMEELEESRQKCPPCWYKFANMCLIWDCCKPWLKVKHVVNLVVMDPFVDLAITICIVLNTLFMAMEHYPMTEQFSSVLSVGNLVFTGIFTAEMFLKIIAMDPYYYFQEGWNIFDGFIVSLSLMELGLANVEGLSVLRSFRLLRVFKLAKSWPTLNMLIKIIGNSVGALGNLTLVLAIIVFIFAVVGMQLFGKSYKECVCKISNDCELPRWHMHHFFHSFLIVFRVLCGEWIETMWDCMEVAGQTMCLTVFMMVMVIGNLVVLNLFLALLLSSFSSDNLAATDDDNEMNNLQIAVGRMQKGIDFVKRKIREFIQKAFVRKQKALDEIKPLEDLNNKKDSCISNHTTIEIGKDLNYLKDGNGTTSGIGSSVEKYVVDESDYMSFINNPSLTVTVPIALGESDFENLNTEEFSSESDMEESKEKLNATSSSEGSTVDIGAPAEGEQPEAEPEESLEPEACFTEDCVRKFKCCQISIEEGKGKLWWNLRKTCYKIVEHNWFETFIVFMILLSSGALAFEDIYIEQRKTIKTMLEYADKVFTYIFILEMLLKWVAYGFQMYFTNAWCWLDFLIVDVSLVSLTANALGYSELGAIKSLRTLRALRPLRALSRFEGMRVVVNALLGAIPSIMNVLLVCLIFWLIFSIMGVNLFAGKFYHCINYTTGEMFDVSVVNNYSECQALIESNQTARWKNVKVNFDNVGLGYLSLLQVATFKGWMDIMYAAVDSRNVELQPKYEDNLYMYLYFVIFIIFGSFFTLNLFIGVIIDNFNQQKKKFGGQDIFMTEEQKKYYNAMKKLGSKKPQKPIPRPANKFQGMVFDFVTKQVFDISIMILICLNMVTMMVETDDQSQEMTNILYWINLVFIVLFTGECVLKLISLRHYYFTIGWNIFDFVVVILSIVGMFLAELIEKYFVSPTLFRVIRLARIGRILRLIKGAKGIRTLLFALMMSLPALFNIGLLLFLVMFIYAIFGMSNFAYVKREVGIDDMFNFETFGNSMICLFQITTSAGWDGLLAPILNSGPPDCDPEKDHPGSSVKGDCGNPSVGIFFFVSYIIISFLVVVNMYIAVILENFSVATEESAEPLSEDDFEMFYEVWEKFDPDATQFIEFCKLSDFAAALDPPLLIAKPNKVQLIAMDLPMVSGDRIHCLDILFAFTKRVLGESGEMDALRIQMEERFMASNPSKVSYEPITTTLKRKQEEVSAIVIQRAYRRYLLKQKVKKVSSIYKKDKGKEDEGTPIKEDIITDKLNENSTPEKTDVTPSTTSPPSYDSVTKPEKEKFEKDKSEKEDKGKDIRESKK

[11] = Clearance in rat at 0.3 mg/kg, iv; type: ADME, organism-based; parameters: dose 0.3 mg/kg, route intravenous; conditions: in vivo; summary of the method: as §3
[12] = Volume of distribution at steady state in dog at 1 mg/kg, iv; type: ADME, organism-based, Canis lupus familiaris; parameters: dose 1 mg/kg, route intravenous; conditions: in vivo, read-out: Vdss
Summary of the method: (§4)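 Dogs received 1 mg/kg iv. Plasma clearance, steady-state volume of distribution and half-life were derived.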

[13] = Displacement of [3H]desmethoxyverapamil from L-type calcium channel
[14] = Clearance in dog at 1 mg/kg, iv; type: ADME, organism-based, Canis lupus familiaris; parameters: dose 1 mg/kg, route intravenous; conditions: in vivo; summary of the method: as §4
[15] = Half life in dog at 1 mg/kg, iv; type: ADME, organism-based, Canis lupus familiaris; parameters: dose 1 mg/kg, route intravenous; conditions: in vivo; summary of the method: as §4
Mustela putorius furo [16] = test: Antiemetic activity against cisplatin-induced emesis in ferrets at 1 mg/kg, sc; type: functional; conditions: route subcutaneous; summary of the method: as §2
[17] = molecular target: Substance-P receptor (Cavia porcellus) (UniProt P30547); test: Activity at NK1 receptor in po dosed guinea pig ureter assessed as capsaicin-induced plasma protein leakage; type: organism-based
Substance-P receptor (Cavia porcellus), sequence (P30547 whole entry): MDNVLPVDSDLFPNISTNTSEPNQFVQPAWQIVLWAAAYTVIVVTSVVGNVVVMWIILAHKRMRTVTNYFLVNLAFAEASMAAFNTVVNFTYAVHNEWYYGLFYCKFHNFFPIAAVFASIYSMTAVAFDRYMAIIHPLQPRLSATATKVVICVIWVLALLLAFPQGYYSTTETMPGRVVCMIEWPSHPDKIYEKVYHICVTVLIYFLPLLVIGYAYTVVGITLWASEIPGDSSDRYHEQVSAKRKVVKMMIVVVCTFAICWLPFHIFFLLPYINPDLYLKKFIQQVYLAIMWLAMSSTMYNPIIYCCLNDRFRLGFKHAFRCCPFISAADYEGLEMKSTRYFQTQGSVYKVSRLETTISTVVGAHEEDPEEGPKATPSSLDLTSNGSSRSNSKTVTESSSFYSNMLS
Summary of the method: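 Guinea pigs were dosed orally. Capsaicin (30 µM) was given ip and caused plasma protein leakage in the ureter, taken as activation of peripheral NK1 receptors. Inhibition was measured across doses, and the ED50 was derived in mg/kg, po.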

Mustela putorius furo [18] = test: Antiemetic activity against cisplatin-induced emesis in ferrets at 0.1 mg/kg, sc; type: functional; conditions: route subcutaneous; summary of the method: as §2
[19] = Oral bioavailability in rat at 1 to 30 mg/kg; type: ADME, organism-based; conditions: in vivo
Summary of the method: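 Rats received 1–30 mg/kg orally as the hydrochloride salt dissolved in water. Oral bioavailability was determined against iv data.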

[20] = Mustela putorius, sc, read-out: ED90
[21] = dose 0.1 mg/kg, route subcutaneous
[22] = dose 1 mg/kg, route subcutaneous

T1 sequence (P10635 whole entry): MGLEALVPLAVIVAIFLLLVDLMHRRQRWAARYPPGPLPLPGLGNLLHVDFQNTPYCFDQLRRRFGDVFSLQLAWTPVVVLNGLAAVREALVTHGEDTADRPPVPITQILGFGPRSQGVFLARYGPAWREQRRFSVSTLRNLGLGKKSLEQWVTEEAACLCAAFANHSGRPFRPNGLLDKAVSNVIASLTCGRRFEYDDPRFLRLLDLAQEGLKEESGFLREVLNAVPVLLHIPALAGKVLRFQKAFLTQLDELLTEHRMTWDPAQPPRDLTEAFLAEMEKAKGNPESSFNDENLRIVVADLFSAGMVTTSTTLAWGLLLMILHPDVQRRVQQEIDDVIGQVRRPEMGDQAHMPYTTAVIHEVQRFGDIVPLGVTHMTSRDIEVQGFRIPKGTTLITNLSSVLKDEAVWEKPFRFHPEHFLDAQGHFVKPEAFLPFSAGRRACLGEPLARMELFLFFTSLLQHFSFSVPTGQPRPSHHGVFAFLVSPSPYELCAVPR
CYP2D6, sequence (P10635 whole entry): as above

SMILES	inhibition at 5 µM (CYP2D6) [%]	Ki (Cytochrome P450 2D6 [1]) [nM]	IC50 (Substance-P receptor) [nM]	Ratio (Liver microsomes)	ED50 (Gerbillinae [2]) [mg/kg]	ED100 (Mustela putorius furo [3])	ED90 (Mustela putorius furo [3]; [20]) [mg/kg]	other results
COc1ccc(C(C)C)cc1CN[C@H]1C2CCN(CC2)[C@H]1C(c1ccccc1)c1ccccc1 [EZLOPITANT]	64.1	420		1.8			2.1	
COc1cc2c(cc1CN[C@H]1CCCN[C@H]1c1ccccc1)[C@](C)(C(F)(F)F)OCC2 [listing 1 of 2 here]			< 0.1		0.043		0.07	Vd [8]: 7 L/kg; half-life [9]: 8.8 h; Ki (Substance-P receptor): 0.2 nM; IC50 [10]: 48 nM; clearance [11]: 11 mL/min/kg; Vd [12]: 11 L/kg; IC50 [13]: 164 nM; clearance [14]: 31.7 mL/min/kg; half-life [15]: 3.8 h
COc1cc2c(cc1CN[C@H]1CCCN[C@H]1c1ccccc1)C(C(F)(F)F)CC2 (mixture of isomers; 10)			0.9		0.11	1 mg/kg	0.12	inhibition in vivo at 1 mg/kg (Mustela putorius furo [16]): 100%; inhibition (INH) (Cytochrome P450 2D6 [6]): 74.2%
COc1cc2c(cc1CN[C@H]1CCCN[C@H]1c1ccccc1)[C@](C)(C(F)(F)F)OCC2 [listing 2 of 2 here]								ED50 [17]: 0.005 mg/kg
COc1ccc(OC(F)(F)F)cc1CN[C@H]1CCCN[C@H]1c1ccccc1					0.28	>=0.3 mg kg-1	0.09	
COc1cc2c(cc1CN[C@H]1CCCN[C@H]1c1ccccc1)[C@](C)(C(F)(F)F)OCC2.Cl.Cl								bioavailability [19]: < 1%

Further lines, with some results ahead:

inhibition at 5 µM (CYP2D6) [%]	Ki (Cytochrome P450 2D6 [1]) [nM]	IC50 (Substance-P receptor) [nM]	Ratio (Liver microsomes)	SMILES	ED50 (Gerbillinae [2]) [mg/kg]	ED100 (Mustela putorius furo [3])	ED90 (Mustela putorius furo [3]; [20]) [mg/kg]	other results
54.8	1340	0.2	1.16	COc1ccc(C(C)(C)C(F)(F)F)cc1CN[C@H]1CCCN[C@H]1c1ccccc1	0.12	1 mg/kg	0.21	
		< 0.1		COc1cc2c(cc1CN[C@H]1CCCN[C@H]1c1ccccc1)C(C)(C(F)(F)F)CC2 (mixture of isomers)				% inhibition at 0.1 mg/kg (Gerbillinae [4]): 68%; % inhibition at 1 mg/kg (Gerbillinae [5]; Gerbillinae, sc): 80%
		0.16		COc1cc2c(cc1CN[C@H]1CCCN[C@H]1c1ccccc1)C(C)(C(F)(F)F)OC2 (mixture of isomers; 16)				inhibition (INH) (Gerbillinae [4]; [21]): 87%; inhibition (INH) (Cytochrome P450 2D6 [6]): 81%; inhibition (INH) (Gerbillinae [5]; [22]): 94%; inhibition in vivo at 0.3 mg/kg (Mustela putorius furo [7]): 99%
		0.5	7.35	COc1cc2c(cc1CN[C@H]1CCCN[C@H]1c1ccccc1)C(C(F)(F)F)CCC2 (mixture of isomers; 17)		1 mg/kg	0.17	inhibition in vivo at 0.1 mg/kg (Gerbillinae [4]; [21]): 55%; inhibition (INH) (Cytochrome P450 2D6 [6]): 76.5%; inhibition (INH) (Gerbillinae [5]; [22]): 77%
95.6	70	0.9	4.25	COc1ccc(CC(F)(F)F)cc1CN[C@H]1CCCN[C@H]1c1ccccc1	0.03	0.1 mg/kg		ED90 (Mustela putorius furo [3]): < 0.1 mg/kg
75.9	520	0.4	10.6	COc1cc2c(cc1CN[C@H]1CCCN[C@H]1c1ccccc1)C(C(F)(F)F)CC2 (mixture of isomers; 11)				% inhibition at 0.1 mg/kg (Gerbillinae [4]): 79%; % inhibition at 1 mg/kg (Gerbillinae [5]; Gerbillinae, sc): 88%
65.9	840	0.4	2.2	COc1ccc(C(C)C(F)(F)F)cc1CN[C@H]1CCCN[C@H]1c1ccccc1 (mixture of isomers)	0.82	>=1 mg kg-1		ED90 (Mustela putorius furo [3]): 0.3 mg/kg
62.6				COc1ccc(C(C)(OC)C(F)(F)F)cc1CN[C@H]1CCCN[C@H]1c1ccccc1 (mixture of isomers)	0.11			inhibition in vivo at 0.1 mg/kg (Gerbillinae [4]; [21]): 63%; inhibition in vivo at 1 mg/kg (Gerbillinae [5]; Gerbillinae, sc, dose 1 mg/kg, route subcutaneous): 55%; inhibition in vivo at 0.1 mg/kg (Mustela putorius furo [18]): 15%
